# Measured values reported in ChEMBL document CHEMBL1134691, “3-Phenyl-5-acyloxymethyl-2H,5H-furan-2-ones: synthesis and biological activity of a novel group of potential antifungal drugs” (2001).
# Columns and labels:
# Lichtheimia corymbifera [1] = experiment: In vitro inhibition of Absidia corymbifera 272 growth for 24 hours.; type: functional; settings: Lichtheimia corymbifera, 24 h; read-out: MIC
# Method in brief: (§1)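 Filamentous isolates tested by microdilution per NCCLS M27-A in RPMI 1640 plus L-glutamine, buffered with 0.165 M MOPS to pH 7.0. Final inoculum 5 × 10^3 cfu/mL. Compounds in DMSO (final ≤2%), 2-fold series over 1000–0.24 µmol/L. Plates held at 35 °C and read visually after 24 and 48 h. MIC taken as 80% inhibition of control growth; determined twice in duplicate.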
# Lichtheimia corymbifera [2] = experiment: In vitro inhibition of Absidia corymbifera 272 growth for 48 hours.; type: functional; settings: Lichtheimia corymbifera, 48 h; read-out: MIC; method in brief: as §1
# Pichia kudriavzevii [3] = experiment: Inhibition of Candida krusei ATCC 6258 growth for 24 hours in vitro.; type: functional; settings: ATCC 6258, 24 h
# Method in brief: (§2)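 NCCLS M27-A broth microdilution in RPMI 1640 with L-glutamine and 0.165 M MOPS, pH 7.0. Isolates kept on Sabouraud dextrose agar. Inoculum 5 × 10^3 cfu/mL final. Compounds were diluted in DMSO (≤2% final) and tested in 2-fold dilutions of 1000–0.24 µmol/L. Incubation at 35 °C, OD540 read at 24 and 48 h. MIC = 80% growth inhibition versus control; assays run twice in duplicate.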
# Pichia kudriavzevii [4] = experiment: Inhibition of Candida krusei ATCC 6258 growth for 48 hours in vitro.; type: functional; settings: ATCC 6258, 48 h; method in brief: as §2
# Pichia kudriavzevii [5] = experiment: Inhibition of Candida krusei E28 growth for 24 hours in vitro.; type: functional; method in brief: as §2
# Pichia kudriavzevii [6] = experiment: Inhibition of Candida krusei E28 growth for 48 hours in vitro.; type: functional; method in brief: as §2
# Aspergillus fumigatus [7] = experiment: Inhibition of Aspergillus fumigatus 231 growth for 48 hours in vitro.; type: functional; settings: Aspergillus fumigatus, 48 h; read-out: MIC; method in brief: as §1
# Clavispora lusitaniae [8] = experiment: Inhibition of Candida lusitaniae 2446/I growth for 24 hours in vitro.; type: functional; settings: Clavispora lusitaniae, 24 h; read-out: MIC; method in brief: as §2
# Clavispora lusitaniae [9] = experiment: Inhibition of Candida lusitaniae 2446/I growth for 48 hours in vitro.; type: functional; settings: Clavispora lusitaniae, 48 h; read-out: MIC; method in brief: as §2
# Candida parapsilosis [10] = experiment: Inhibition of Candida parapsilosis ATCC 22019 growth for 24 hours in vitro.; type: functional; settings: Lodderomyces parapsilosis, ATCC 22019, 24 h; method in brief: as §2
# Candida parapsilosis [11] = experiment: Inhibition of Candida parapsilosis ATCC 22019 growth for 48 hours in vitro.; type: functional; settings: Lodderomyces parapsilosis, ATCC 22019, 48 h; method in brief: as §2
# Candida albicans [12] = experiment: Inhibition of Candida albicans ATCC 44859 growth for 24 hours in vitro.; type: functional; settings: Candida albicans, ATCC 44859, 24 h; read-out: MIC; method in brief: as §2
# Candida albicans [13] = experiment: Inhibition of Candida albicans ATCC 44859 growth for 48 hours in vitro.; type: functional; settings: Candida albicans, ATCC 44859, 48 h; read-out: MIC; method in brief: as §2
# Candida albicans [14] = experiment: Inhibition of Candida albicans ATCC 90028 for 24 hours in vitro.; type: functional; settings: ATCC 90028, 24 h; method in brief: as §2
# Candida albicans [15] = experiment: Inhibition of Candida albicans ATCC 90028 for 48 hours in vitro.; type: functional; settings: ATCC 90028, 48 h; method in brief: as §2
# Nakaseomyces glabratus [16] = experiment: Inhibition of Candida glabrata 20/I growth for 24 hours in vitro.; type: functional; settings: Nakaseomyces glabratus, 24 h; read-out: MIC; method in brief: as §2
# Nakaseomyces glabratus [17] = experiment: Inhibition of Candida glabrata 20/I growth for 48 hours in vitro.; type: functional; settings: Nakaseomyces glabratus, 48 h; read-out: MIC; method in brief: as §2
# Candida tropicalis [18] = experiment: Inhibition of Candida tropicalis 156 growth for 24 hours in vitro.; type: functional; method in brief: as §2
# Trichosporon beigelii [19] = experiment: Inhibition of Trichosporon beigelli 1188 for 24 hours in vitro.; type: functional; settings: Trichosporon beigelii, 24 h; read-out: MIC
# Method in brief: (§3)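 Microdilution following NCCLS M27-A. Medium: RPMI 1640 with L-glutamine, 0.165 M MOPS, pH 7.0. Final inoculum 5 × 10^3 cfu/mL. Compounds dissolved in DMSO, final ≤2%, serially halved from 1000 to 0.24 µmol/L. Incubated at 35 °C and read at 24 and 48 h. MIC defined as 80% inhibition of control growth; run twice in duplicate.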
# Trichosporon beigelii [20] = experiment: Inhibition of Trichosporon beigelli 1188 for 48 hours in vitro.; type: functional; settings: Trichosporon beigelii, 48 h; read-out: MIC; method in brief: as §3
# [21] = Inhibition of Trichophyton mentagrophytes 445 growth for 72 hours in vitro.; type: functional, Arthroderma benhamiae; settings: Trichophyton benhamiae, 72 h; read-out: MIC
# Method in brief: (§4)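 Dermatophyte grown in MOPS-buffered (0.165 M, pH 7.0) RPMI 1640 containing L-glutamine, in an M27-A microdilution format. Inoculum 5 × 10^3 cfu/mL final. Compounds from DMSO stocks (≤2% final), 2-fold dilutions 1000–0.24 µmol/L. Incubated at 35 °C, growth judged visually at 72 and 120 h. MIC endpoint is 80% inhibition relative to control; measured twice in duplicate.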
# [22] = Inhibition of Trichophyton mentagrophytes 445 growth for 120 hours in vitro.; type: functional, Arthroderma benhamiae; settings: Trichophyton benhamiae, 120 h; read-out: MIC; method in brief: as §4
# Aspergillus fumigatus [23] = experiment: Inhibition of Aspergillus fumigatus 231 growth for 24 hours in vitro.; type: functional; settings: Aspergillus fumigatus, 24 h; read-out: MIC; method in brief: as §1
# Candida tropicalis [24] = experiment: Inhibition of Candida tropicalis 156 growth for 48 hours in vitro.; type: functional; method in brief: as §2
# [25] = Pichia kudriavzevii, read-out: MIC
# [26] = Pichia kudriavzevii, 24 h, read-out: MIC
# [27] = Pichia kudriavzevii, 48 h, read-out: MIC
# [28] = Candida albicans, read-out: MIC
# [29] = Candida tropicalis, 24 h, read-out: MIC
# [30] = Candida tropicalis, 48 h, read-out: MIC
SMILES,MIC (Lichtheimia corymbifera [1]) [µM],MIC (Lichtheimia corymbifera [2]) [µM],MIC (Pichia kudriavzevii [3]; [25]) [µM],MIC (Pichia kudriavzevii [4]; [25]) [µM],MIC (Pichia kudriavzevii [5]; [26]) [µM],MIC (Pichia kudriavzevii [6]; [27]) [µM],MIC (Aspergillus fumigatus [7]) [µM],MIC (Clavispora lusitaniae [8]) [µM],MIC (Clavispora lusitaniae [9]) [µM],MIC (Candida parapsilosis [10]; read-out: MIC) [µM],MIC (Candida parapsilosis [11]; read-out: MIC) [µM],MIC (Candida albicans [12]) [µM],MIC (Candida albicans [13]) [µM],MIC (Nakaseomyces glabratus [16]) [µM],MIC (Nakaseomyces glabratus [17]) [µM],MIC (Trichosporon beigelii [19]) [µM],MIC (Trichosporon beigelii [20]) [µM],MIC [21] [µM],MIC [22] [µM],MIC (Aspergillus fumigatus [23]) [µM],other results
CC(=O)OCC1C=C(c2ccc(Cl)c(Cl)c2)C(=O)O1 (stereo unspecified),15.6,15.6,3.91,7.81,3.91,3.91,7.81,1.95,1.95,3.91,7.81,0.49,3.91,0.98,0.98,1.95,7.81,0.98,0.98,0.98,MIC (Candida albicans [14]; [28]): 3.91 µM; MIC (Candida albicans [15]; [28]): 3.91 µM; MIC (Candida tropicalis [18]; [29]): 3.91 µM; MIC (Candida tropicalis [24]; [30]): 7.81 µM
COc1ccc(C2=CC(CO)OC2=O)cc1 (stereo unspecified),31.2,62.5,–,–,–,–,500,31.2,125,–,–,15.6,62.5,125,250,500,1000,15.6,62.5,125,MIC (Pichia kudriavzevii [3]): 62.5 µM; MIC (Pichia kudriavzevii [4]): 125 µM; MIC (Pichia kudriavzevii [5]): 62.5 µM; MIC (Pichia kudriavzevii [6]): 125 µM; MIC (Candida parapsilosis [10]): 250 µM; MIC (Candida parapsilosis [11]): 500 µM; MIC (Candida albicans [14]): 31.2 µM; MIC (Candida albicans [15]): 62.5 µM; MIC (Candida tropicalis [18]): 125 µM; MIC (Candida tropicalis [24]): 250 µM
COc1ccc(C2=CC(COC(=O)c3ccc(Cl)cc3)OC2=O)cc1 (stereo unspecified),31.2,62.5,31.2,62.5,31.2,62.5,125,62.5,125,62.5,> 125,1.95,15.6,62.5,125,> 125,> 125,7.81,15.6,31.2,MIC (Candida albicans [14]; [28]): 31.2 µM; MIC (Candida albicans [15]; [28]): 62.5 µM; MIC (Candida tropicalis [18]; [29]): 31.2 µM; MIC (Candida tropicalis [24]; [30]): 125 µM
O=C1OC(CO)C=C1c1ccc(Cl)c(Cl)c1 (stereo unspecified),125,125,250,250,125,250,250,125,250,250,500,62.5,250,62.5,62.5,500,> 1000,15.6,15.6,62.5,MIC (Candida albicans [14]; [28]): 250 µM; MIC (Candida albicans [15]; [28]): 500 µM; MIC (Candida tropicalis [18]; [29]): 250 µM; MIC (Candida tropicalis [24]; [30]): 500 µM
